ChEMBL document CHEMBL1137260, “Design and biological evaluation of novel tubulin inhibitors as antimitotic agents using a pharmacophore binding model with tubulin” (J Med Chem, 2006)

Legend:
Huh-7 = test: Antiproliferative activity against human Huh7 cells after 48 hrs; type: functional, cell-based; conditions: Huh-7, 48 h
Outline: (§1)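 Cells kept in DMEM with 10% FBS/glutamine/antibiotics, 37 °C, 5% CO2; 2 × 10⁴ cells seeded, after 24 h exposed to compounds (0.01–100 µM) for 48 h. Part of the supernatant was removed, CellTiter 96 Aqueous reagent added, 2 h further incubation at 37 °C, absorbance at 490 nm read; IC50 derived. Huh7 is a hepatoma line, 293T renal epithelial.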

HEK-293T = test: Antiproliferative activity against human 293T cells after 48 hrs; type: functional, cell-based; outline: as §1
SNU-398 [1] = test: Cell cycle arrest in SNU398 cells by accumulation at G2/M phase at 50 nM; type: functional, Homo sapiens
Outline: (§2)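 SNU-398 hepatoma cells (5 × 10⁵) seeded, grown 24 h, then 48 h with compound or carrier alone. Harvested, PBS-washed twice, stained with a cell cycle analysis kit, analysed by flow cytometry; cell cycle phase percentages estimated, G2/M fraction reported.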

SNU-398 [2] = test: Cell cycle arrest in SNU398 cells by accumulation at G2/M phase at 500 nM; type: functional, Homo sapiens; outline: as §2
SNU-398 [3] = test: Cell cycle arrest in SNU398 cells by accumulation at G2/M phase at 5000 nM; type: functional, Homo sapiens; outline: as §2
Tubulin = test: Inhibition of tubulin polymerization; type: protein-complex assay, Homo sapiens
Outline: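 Tubulin polymerization kit used; components added to wells at 0 °C with 340 nm baselines, then assembly followed at 0 °C and 37 °C and measured turbidimetrically. Compounds tested at 0, 3, 10 and 30 µM; IC50 calculated from the polymerization data.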

SMILES | IC50 (Huh-7) [µM] | IC50 (HEK-293T) [µM] | Activity (SNU-398 [1]) [%] | Activity (SNU-398 [2]) [%] | Activity (SNU-398 [3]) [%] | IC50 (Tubulin) [µM]
O=C(/C=C/c1ccccn1)c1ccc(NC(=O)c2ccco2)cc1 | 9.9 | 9.8 | 36.3 | 36.3 | 46.6 | –
CN(C)CC(=O)Nc1ccc(C(=O)/C=C/c2ccccn2)cc1 | 8.4 | 8.2 | 31.9 | 32.7 | 43 | 19.8
CC(=O)Nc1ccc(C(=O)/C=C/c2ccccn2)cc1 | 9.6 | 13.7 | 37.7 | 37.1 | 43.3 | 15.7
O=C(/C=C/c1ccccn1)c1ccccc1 [WR-190433] | 14.3 | 13.8 | – | – | – | > 30
CCOc1ccc(C(C)(C)C(=O)Nc2ccc(C(=O)/C=C/c3ccccn3)cc2)cc1 | > 100 | > 100 | – | – | – | –
O=C(/C=C/c1cccc2ccccc12)c1ccc(NC(=O)c2cccs2)cc1 | > 100 | > 100 | – | – | – | –
